Measured values: ChEMBL document CHEMBL1121809, “Cyclic guanidines. 14. Imidazo[1,2-a]thienopyrimidin-2-one derivatives as blood platelet aggregation inhibitors” (J Med Chem, 1981)
Values joined by “and” are separate entries in the source; they are usually repeats but may differ in a detail not shown here. Identical values can stand only once.

Legend:
Rattus norvegicus [1] = experiment: Effect on systolic blood pressure in rat after an oral dose at 50 mg/kg (5h after dose); format: functional, Artery
In short: (§1)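 Male Wistar-Imamichi rats, 250 g, were given the compound orally at (50 mg/7.5 mL)/kg as a suspension in 0.5% CMC or 0.5% Tween 80. Systolic pressure and heart rate were taken by tail-cuff after prewarming at 55–60 °C for 3 min, before dosing and at set times after. Five rats per group, mean ± SD. Pressure is reported as decrease and heart rate as percent change.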

Rattus norvegicus [2] = experiment: Effect on heart rate in rat after an oral dose at 50 mg/kg; format: functional; in short: as §1
Rattus norvegicus [3] = species: Rattus norvegicus; experiment: In vitro inhibition of ADP-induced blood platelet aggregation; format: functional
In short: (§2)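 Rat carotid citrated blood was spun at 230g for 7 min to give PRP, adjusted with PPP to about 5 × 10⁵ platelets/μL. Compound in saline or MeOH was added before 10 μM ADP in Tris-HCl/NaCl pH 7.4 with CaCl₂. Aggregation was read at 30 °C, 1100 rpm, as maximal ΔA. EC50 is the concentration giving 50% inhibition.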

Rattus norvegicus [4] = experiment: Effect on systolic blood pressure in rat after an oral dose at 50 mg/kg; format: functional, Artery; in short: as §1
Rattus norvegicus [5] = experiment: Effect of compound on heart rate in rat after an oral dose at 50 mg/kg (6h after dose); format: functional; in short: as §1
Rattus norvegicus [6] = experiment: Effect on systolic blood pressure in rat after an oral dose at 50 mg/kg (6h after dose); format: functional, Artery; in short: as §1
Rattus norvegicus [7] = experiment: Ex vivo inhibition of collagen-induced blood platelet aggregation in rat was measured 2 hr after administration of vehical alone; format: functional
In short: (§3)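 Overnight-fasted rats were dosed orally at (50 mg/10 mL)/kg in 0.5% Tween 80; controls got vehicle at 10 mL/kg. PRP was made from carotid citrated blood 2 h later under pentobarbital. Collagen suspension (absorbance 0.270 at 420 nm) drove aggregation at 30 °C, 1100 rpm. Read-out was the initial maximal rate of absorbance fall (ΔA/min). Inhibition percent is versus controls; 5–7 rats, mean ± SD.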

Rattus norvegicus [8] = experiment: Effect on heart rate in rat after an oral dose at 50 mg/kg (1h after dose); format: functional; in short: as §1
Rattus norvegicus [9] = experiment: (§4) Ex vivo inhibition of collagen-induced blood platelet aggregation in rat was measured 2 hr after oral administration of 50 mg/kg; format: functional; in short: as §3
Rattus norvegicus [10] = experiment: Effect on systolic blood pressure in rat after an oral dose at 50 mg/kg (3h after dose); format: functional, Artery; in short: as §1
Rattus norvegicus [11] = species: Rattus norvegicus; experiment: In vitro inhibition of collagen-induced blood platelet aggregation; format: functional
In short: (§5)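 Rat PRP (about 5 × 10⁵ platelets/μL) was preincubated with compound added in saline or MeOH. Aggregation was started with bovine tendon collagen suspension in Tris buffer (absorbance 0.270 at 420 nm; lag 2–3 min). Read at 30 °C, 1100 rpm, as initial maximal rate ΔA/min. EC50 is the concentration giving 50% inhibition.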

Rattus norvegicus [12] = experiment: Effect on heart rate in rat after an oral dose at 50 mg/kg (4h after dose); format: functional; in short: as §1
Rattus norvegicus [13] = experiment: Effect on heart rate in rat after an oral dose at 50 mg/kg (3h after dose); format: functional; in short: as §1
Rattus norvegicus [14] = experiment: Effect on systolic blood pressure in rat after an oral dose at 50 mg/kg (1h after dose); format: functional, Artery; in short: as §1
Rattus norvegicus [15] = experiment: Effect of compound on heart rate in rat after an oral dose at 50 mg/kg (5h after dose); format: functional; in short: as §1
Rattus norvegicus [16] = experiment: Effect on systolic blood pressure in rat after an oral dose at 50 mg/kg (4h after dose); format: functional, Artery; in short: as §1
Rattus norvegicus [17] = experiment: Effect of compound on systolic blood pressure in rat after an oral dose at 50 mg/kg (24h after dose); format: functional, Artery; in short: as §1
Rattus norvegicus [18] = experiment: Ex vivo inhibition of ADP-induced blood platelet aggregation in rat was measured 2 hr after administration of vehical alone (delta A/min *10e 3); format: functional
[19] = Inhibition ofADP-induced blood platelet aggregation in human; format: functional
In short: (§6)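 In vitro platelet aggregation test. EC50 was estimated from the inhibition rate at three to six compound concentrations and given as the mean of two to three experiments.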

Rattus norvegicus [20] = experiment: Effect of compound on heart rate in rat after an oral dose at 50 mg/kg (2h after dose); format: functional; in short: as §1
Rattus norvegicus [21] = species: Rattus norvegicus; experiment: Inhibition of thrombin-induced blood platelet aggregation in rat; format: functional
In short: (§7)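 Rat PRP was prepared from citrated carotid blood of male Wistar-Imamichi rats (250 g) under pentobarbital anesthesia, spun at 230g for 7 min, and adjusted with PPP to about 5 × 10⁵ platelets/μL. Aggregation was read turbidimetrically at 30 °C with 1100 rpm stirring. Compound in saline or MeOH was added before the agonist. EC50 was estimated from inhibition at three to six concentrations, as the mean of two to three experiments.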

Rattus norvegicus [22] = experiment: Effect of compound on heart rate in rat after an oral dose at 50 mg/kg (24h after dose); format: functional; in short: as §1
Rattus norvegicus [23] = species: Rattus norvegicus; experiment: Inhibition of arachidonic acid-induced blood platelet aggregation in rat; format: functional
In short: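 Rat PRP was stimulated with arachidonic acid at 30 °C under stirring, with compound added before the agonist. EC50 was estimated from inhibition at three to six concentrations and is the mean of two to three experiments.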

Oryctolagus cuniculus = species: Oryctolagus cuniculus; experiment: Inhibition of serotonin/epinephrine-induced blood platelet aggregation in rabbit; format: functional; in short: as §6
[24] = Inhibition of collagen-induced blood platelet aggregation in human; format: functional
In short: (§8)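 In vitro aggregation used human platelets. EC50 was estimated from inhibition at three to six compound concentrations and is the mean of two to three experiments.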

Rattus norvegicus [25] = experiment: as §4; format: functional; in short: as §3
Rattus norvegicus [26] = experiment: Effect of compound on heart rate in rat after an oral dose at 50 mg/kg/5h after dose); format: functional; in short: as §1
Rattus norvegicus [27] = species: Rattus norvegicus; experiment: Inhibition of thrombin-induced blood platelet aggregation in rat; Not mention; format: functional; in short: as §7
Rattus norvegicus [28] = experiment: Effect of compound on heart rate in rat after an oral dose at 50 mg/kg (24h after dose); Not mention; format: functional, organism-based; parameters: dose 50 mg/kg; in short: as §1
Rattus norvegicus [29] = species: Rattus norvegicus; experiment: Inhibition of ADP-induced blood platelet aggregation in rat; format: functional; in short: as §2
Rattus norvegicus [30] = experiment: Inhibition of collagen-induced blood platelet aggregation in rat was measured given compound at an oral dose of 50 mg/kg (delta A/min *10e 3); format: functional; in short: as §3
Rattus norvegicus [31] = experiment: Effect of compound on systolic blood pressure in rat after an oral dose at 50 mg/kg (1h after dose); format: functional, Artery; in short: as §1
[32] = Inhibition of ADP-induced blood platelet aggregation in human; format: functional; in short: as §8
Rattus norvegicus [33] = experiment: Inhibition of collagen-induced blood platelet aggregation in rat was measured given vehicle at an oral dose of 50 mg/kg (delta A/min *10e 3); format: functional; in short: as §3
Rattus norvegicus [34] = experiment: Inhibition of ADP-induced blood platelet aggregation in rat given compound at an oral dose of 50 mg/kg (delta A/min *10e 3); format: functional
Rattus norvegicus [35] = species: Rattus norvegicus; experiment: Inhibition of collagen-induced blood platelet aggregation in rat; format: functional; in short: as §5
Rattus norvegicus [36] = experiment: Inhibition of ADP-induced blood platelet aggregation in rat given vehicle at an oral dose of 50 mg/kg (delta A/min *10e 3); format: functional
Rattus norvegicus [37] = experiment: Effect of compound on heart rate in rat after an oral dose at 50 mg/kg; format: functional; in short: as §1

Compound	Decrease in blood pressure (Rattus norvegicus [1])	Initial heart rate (Rattus norvegicus [2]) [bts min-1]	EC50 (Rattus norvegicus [3]) [µM]	Initial blood pressure (Rattus norvegicus [4]) [mmHg]	Change in heart rate (Rattus norvegicus [5]) [%]	Decrease in blood pressure (Rattus norvegicus [6])	Delta A/min (Rattus norvegicus [7])	Change in heart rate (Rattus norvegicus [8]) [%]	Delta A/min (Rattus norvegicus [9])	Decrease in blood pressure (Rattus norvegicus [10])	EC50 (Rattus norvegicus [11]) [µM]	Change in heart rate (Rattus norvegicus [12]) [%]	Change in heart rate (Rattus norvegicus [13]) [%]	Decrease in blood pressure (Rattus norvegicus [14])	Change in heart rate (Rattus norvegicus [15]) [%]	Decrease in blood pressure (Rattus norvegicus [16])	Decrease in blood pressure (Rattus norvegicus [17])	EC50 [19]	EC50 (Rattus norvegicus [21]) [µM]	EC50 (Rattus norvegicus [23]) [µM]	further results
O=C1CN2Cc3c(ccc(Cl)c3Cl)N=C2N1 [ANAGRELIDE]	14	377	0.8	130	33	14	0.188	28	0.126 ΔA/min	16	0.02	37	31	11	31	14	13	–	–	–	Delta A/min (Rattus norvegicus [18]): 150
Cc1cccc2c1CN1CC(=O)NC1=N2	34	464	5	–	19	35	0.244	18	–	26	0.8	–	17	23	–	–	12	1.7 µM and 10 µM	3	0.5	Change in heart rate (Rattus norvegicus [20]): 20%; Change in heart rate (Rattus norvegicus [22]; 50 mg/kg): 19% and -1%; EC50 (Oryctolagus cuniculus): 3 µM; EC50 [24]: 0.7 µM; Delta A/min (Rattus norvegicus [25]): 0.11 ΔA/min; Change in heart rate (Rattus norvegicus [26]): 18%
CC1C(=O)NC2=Nc3sc4c(c3CN21)CCCC4.Cl (stereo not given)	4	440	48	128	–	–	0.18	5	0.002 ΔA/min	14	0.6	4	2	24	4	11	–	–	–	–	EC50 (Rattus norvegicus [27]): Not mention; Change in heart rate (Rattus norvegicus [28]): Not mention; EC50 (Rattus norvegicus [29]): 48 µM
Cl.O=C1CN2Cc3c(sc4c3CCCC4)N=C2N1	9	467	2	122	–	6	–	4	–	8	0.07	12	8	–	9	8	4	2.2 µM	3	0.5	Delta A/min (Rattus norvegicus [30]): 0; Decrease in blood pressure (Rattus norvegicus [31]): 4; EC50 [32]: 2.2 µM; Change in heart rate (Rattus norvegicus [22]): -1%; Delta A/min (Rattus norvegicus [33]): 156; Delta A/min (Rattus norvegicus [34]): 141; EC50 (Oryctolagus cuniculus): 3 µM; EC50 (Rattus norvegicus [29]): 2 µM; EC50 [24]: 1.2 µM and 0.4 µM; EC50 (Rattus norvegicus [35]): 0.07 µM; Delta A/min (Rattus norvegicus [25]): 0; Delta A/min (Rattus norvegicus [36]): 115; Change in heart rate (Rattus norvegicus [37]): 9%
